The record followed here is ChEMBL document CHEMBL3826910, “Discovery of 3-(5'-Substituted)-Benzimidazole-5-(1-(3,5-dichloropyridin-4-yl)ethoxy)-1H-indazoles as Potent Fibroblast Growth Factor Receptor Inhibitors: Design, Synthesis, and Biological Evaluation” (J Med Chem, 2016).

The IC50 is the midpoint of a concentration-inhibition curve. As usually defined, the Tmax is the time at which the peak concentration occurs. One may read the half-life as how long it takes for the measured level to halve. The low end stands for fast loss, the high end for slow loss. One may read the AUC(0-inf) as the area under the concentration-time curve extrapolated to infinity. In general, clearance refers to the volume of plasma or blood freed of the substance per unit of time. A high value points to a high capacity for elimination. Usually bioavailability stands for dose-corrected exposure relative to a reference, in per cent. High values mean much systemic uptake, low ones little systemic uptake.

Active and inactive are the calls of the source. No cut-off for these calls is given here.

Data set [1] concerns the target T1, Fibroblast growth factor receptor 1 (Homo sapiens, UniProt P11362). In words: Inhibition of recombinant human FGFR1 using poly (Glu, Tyr) 4:1 as substrate after 60 mins by ELISA. (In an ELISA, binding on a coated surface is turned into a signal by an enzyme label.)
Data set [2] relates to NCI-H1581. In words: Antiproliferative activity against FGFR1-amplified human NCI-H1581 cells after 72 hrs by CCK8/MTT assay. In kind it is functional, cell-based. As to conditions: NCI-H1581, 72 h. On the technique in general: Tetrazolium assays rely on reduction of a dye to a coloured formazan, in cell work by metabolically active cells.
Data set [3] can be described thus: Tmax in Sprague-Dawley rat at 5 mg/kg, po. As to conditions: in vivo. It is filed as ADME, organism-based. A digest of the protocol:
(§1)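 Male SD rats (n = 3) dosed orally by gavage at 5 mg/kg as a suspension in 0.5% CMC-Na. Quantified by LC-MS/MS. An IV arm (1 mg/kg) was run in parallel.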

Data set [4] is described as follows: Half life in Sprague-Dawley rat at 1 mg/kg, iv. It is filed as ADME, organism-based. The note with it: in vivo.
Data set [5] is described as follows: AUC (0 to infinity) in Sprague-Dawley rat at 5 mg/kg, po. It is filed as ADME, organism-based. Also noted: dose 5 mg/kg, route oral, time infinity. The note with it: in vivo. Summed up: as §1
The nature of data set [6]: Clearance in Sprague-Dawley rat at 1 mg/kg, iv. It is filed as ADME, organism-based. As to conditions: in vivo.
Data set [7] in a line: Oral bioavailability in Sprague-Dawley rat at 5 mg/kg. As to conditions: in vivo. It is filed as ADME, organism-based. A digest of the protocol:
as §1

Data set [8] has as its target Fibroblast growth factor receptor 3 (Homo sapiens, UniProt P22607). Nature of the data set: Inhibition of recombinant human FGFR3 using poly (Glu, Tyr) 4:1 as substrate after 60 mins by ELISA. Summed up: (§2)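 Purified recombinant kinases tested by ELISA on plates pre-coated with 20 µg/mL poly(Glu,Tyr) 4:1. Reaction run 60 min at 37 °C. Read-out: PY99 anti-phosphotyrosine antibody, HRP anti-mouse IgG and o-phenylenediamine/H2O2, with A490 measured. IC50 from inhibition curves, two independent experiments.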

Data set [9] deals with Epidermal growth factor receptor (Homo sapiens, UniProt P00533). In words: Inhibition of recombinant human EGFR using poly (Glu, Tyr) 4:1 as substrate after 60 mins by ELISA. A digest of the protocol: as §2
For data set [10], the target named is Platelet-derived growth factor receptor alpha (Homo sapiens, UniProt P16234). Nature of the data set: Inhibition of recombinant human PDGFRalpha using poly (Glu, Tyr) 4:1 as substrate after 60 mins by ELISA. Summed up: as §2
Data set [11] addresses Hepatocyte growth factor receptor (Homo sapiens, UniProt P08581). Nature of the data set: Inhibition of recombinant human c-Met using poly (Glu, Tyr) 4:1 as substrate after 60 mins by ELISA. A digest of the protocol: as §2
Data set [12] deals with T2, Receptor-type tyrosine-protein kinase FLT3 (Homo sapiens, UniProt P36888).
T2 sequence (P36888 whole entry): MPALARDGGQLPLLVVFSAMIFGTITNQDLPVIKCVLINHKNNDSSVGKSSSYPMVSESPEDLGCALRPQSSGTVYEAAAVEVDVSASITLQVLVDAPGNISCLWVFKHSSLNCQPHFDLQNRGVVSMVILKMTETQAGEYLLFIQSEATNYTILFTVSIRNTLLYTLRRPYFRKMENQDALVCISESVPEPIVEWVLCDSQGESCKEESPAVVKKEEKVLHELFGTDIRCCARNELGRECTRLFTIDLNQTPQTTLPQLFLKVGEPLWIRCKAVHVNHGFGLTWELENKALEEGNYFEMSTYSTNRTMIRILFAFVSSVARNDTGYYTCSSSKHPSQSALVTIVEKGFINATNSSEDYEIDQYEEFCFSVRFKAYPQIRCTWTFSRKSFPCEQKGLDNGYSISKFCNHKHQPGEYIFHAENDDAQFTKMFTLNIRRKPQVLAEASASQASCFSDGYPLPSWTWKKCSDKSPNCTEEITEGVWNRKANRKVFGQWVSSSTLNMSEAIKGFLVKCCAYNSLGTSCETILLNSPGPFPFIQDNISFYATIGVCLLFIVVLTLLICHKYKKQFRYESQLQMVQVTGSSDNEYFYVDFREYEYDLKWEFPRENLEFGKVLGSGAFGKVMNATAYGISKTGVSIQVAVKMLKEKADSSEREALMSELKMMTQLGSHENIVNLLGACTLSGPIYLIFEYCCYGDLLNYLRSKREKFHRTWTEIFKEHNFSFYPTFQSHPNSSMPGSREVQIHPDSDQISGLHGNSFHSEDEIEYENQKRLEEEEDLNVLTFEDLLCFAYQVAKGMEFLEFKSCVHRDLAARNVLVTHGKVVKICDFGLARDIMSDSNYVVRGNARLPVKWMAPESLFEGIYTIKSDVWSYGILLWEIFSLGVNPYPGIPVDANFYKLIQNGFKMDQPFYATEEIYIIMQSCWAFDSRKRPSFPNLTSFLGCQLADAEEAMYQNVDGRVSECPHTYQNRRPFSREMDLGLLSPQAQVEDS
Nature of the data set: Inhibition of recombinant human Flt3 using poly (Glu, Tyr) 4:1 as substrate after 60 mins by ELISA. A digest of the protocol:
as §2

Data set [13] deals with T1, Fibroblast growth factor receptor 1. In words: Inhibition of FGFR1 phosphorylation in human KG1 cells after 2 hrs by Western blot method. It is filed as cell-based. As to conditions: KG-1. Summed up: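 KG-1 cells treated at indicated concentrations for 2 h, then lysed in 1× SDS sample buffer. Lysates run on 10% SDS-PAGE, transferred to nitrocellulose, and probed for phospho-FGFR, PLCγ and Erk. Detection by enhanced chemiluminescence.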
For orientation: In western blotting, separated proteins are transferred to a membrane and probed.
Target sequence in this assay (P11362 22-822 limits assumed): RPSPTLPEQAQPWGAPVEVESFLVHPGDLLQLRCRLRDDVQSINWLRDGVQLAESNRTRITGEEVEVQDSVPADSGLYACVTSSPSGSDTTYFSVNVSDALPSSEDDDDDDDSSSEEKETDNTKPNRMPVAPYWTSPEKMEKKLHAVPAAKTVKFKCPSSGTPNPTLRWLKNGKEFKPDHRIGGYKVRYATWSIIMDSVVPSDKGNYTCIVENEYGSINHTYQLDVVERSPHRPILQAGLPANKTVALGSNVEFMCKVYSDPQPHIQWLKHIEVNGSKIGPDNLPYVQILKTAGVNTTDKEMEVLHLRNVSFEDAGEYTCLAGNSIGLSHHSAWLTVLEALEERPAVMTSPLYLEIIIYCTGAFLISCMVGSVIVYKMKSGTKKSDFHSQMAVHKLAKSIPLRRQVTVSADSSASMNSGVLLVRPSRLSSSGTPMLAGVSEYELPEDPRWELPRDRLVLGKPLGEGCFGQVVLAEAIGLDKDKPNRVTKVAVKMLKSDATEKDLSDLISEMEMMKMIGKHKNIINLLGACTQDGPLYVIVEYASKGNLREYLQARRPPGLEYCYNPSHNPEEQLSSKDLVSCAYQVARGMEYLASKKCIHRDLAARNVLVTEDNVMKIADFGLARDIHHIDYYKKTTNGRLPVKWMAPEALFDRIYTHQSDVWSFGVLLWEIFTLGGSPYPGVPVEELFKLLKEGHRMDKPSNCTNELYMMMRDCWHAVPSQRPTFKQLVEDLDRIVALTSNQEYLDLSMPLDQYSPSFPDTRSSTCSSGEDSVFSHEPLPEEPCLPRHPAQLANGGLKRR

Data set [14] has as its target T3, Fibroblast growth factor receptor 2 (Homo sapiens, UniProt P21802). In words: Inhibition of FGFR2 in human SNU15 cells assessed as reduction of PLCgamma phosphorylation at 0.1 to 10 nM after 2 hrs by Western blot method. In kind it is cell-based.
In data set [15] the target is T3, Fibroblast growth factor receptor 2. Nature of the data set: Inhibition of FGFR2 in human SNU15 cells assessed as reduction of ERK phosphorylation at 0.1 to 10 nM after 2 hrs by Western blot method. It is filed as cell-based.
Data set [16] deals with NCI-H1581. Nature of the data set: Antitumor activity against FGFR1-amplified human NCI-H1581 cells xenografted in nude mouse assessed as tumor growth inhibition at 2 mg/kg, po qd administered for 21 days measured on day 21 post last dose relative to vehicle-treated control. It is filed as functional. The note with it: 504 h, read-out: TGI. A digest of the protocol: (§3)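 Female nude mice (4–6 weeks) housed under SPF conditions. NCI-H1581 tumours were first grown from 5 × 10^6 cells s.c., and 1.5 mm3 fragments were then transplanted s.c. into the right flank. At 115 mm3, mice were randomized and given vehicle or compound orally once daily for 21 days (2 or 10 mg/kg). Tumours were measured by caliper twice weekly, with TV = length × width²/2.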

Data set [17] concerns NCI-H1581. In words: Antitumor activity against human NCI-H1581 cells xenografted in nude mouse assessed as tumor growth inhibition at 10 mg/kg, po qd administered for 21 days measured on day 21 post last dose relative to vehicle-treated control. It is filed as functional. As to conditions: 504 h, read-out: TGI. Summed up: as §3
The subject of data set [18] is NCI-H1581. In words: Antitumor activity against human NCI-H1581 cells xenografted in po dosed nude mouse assessed as tumor growth inhibition administered as qd for 21 days measured on day 21 post last dose. In kind it is functional, organism-based. A digest of the protocol:
as §3

The test system of data set [19] is Mus musculus. In words: Toxicity in nude mouse xenografted with human NCI-H1581 cells assessed as body weight loss at 2 to 10 mg/kg, po qd administered for 21 days measured during compound dosing. In kind it is organism-based. The note with it: in vivo, 504 h. Summed up:
as §3

A short description of data set [20]: cells. As to conditions: Homo sapiens, KG-1, 72 h.
Data set [21] in a line: cells. The note with it: Homo sapiens, SNU-16, 72 h.
The nature of data set [22]: cells. As to conditions: Homo sapiens, RT-112, 72 h.

T3 sequence (P21802 22-821 limits assumed): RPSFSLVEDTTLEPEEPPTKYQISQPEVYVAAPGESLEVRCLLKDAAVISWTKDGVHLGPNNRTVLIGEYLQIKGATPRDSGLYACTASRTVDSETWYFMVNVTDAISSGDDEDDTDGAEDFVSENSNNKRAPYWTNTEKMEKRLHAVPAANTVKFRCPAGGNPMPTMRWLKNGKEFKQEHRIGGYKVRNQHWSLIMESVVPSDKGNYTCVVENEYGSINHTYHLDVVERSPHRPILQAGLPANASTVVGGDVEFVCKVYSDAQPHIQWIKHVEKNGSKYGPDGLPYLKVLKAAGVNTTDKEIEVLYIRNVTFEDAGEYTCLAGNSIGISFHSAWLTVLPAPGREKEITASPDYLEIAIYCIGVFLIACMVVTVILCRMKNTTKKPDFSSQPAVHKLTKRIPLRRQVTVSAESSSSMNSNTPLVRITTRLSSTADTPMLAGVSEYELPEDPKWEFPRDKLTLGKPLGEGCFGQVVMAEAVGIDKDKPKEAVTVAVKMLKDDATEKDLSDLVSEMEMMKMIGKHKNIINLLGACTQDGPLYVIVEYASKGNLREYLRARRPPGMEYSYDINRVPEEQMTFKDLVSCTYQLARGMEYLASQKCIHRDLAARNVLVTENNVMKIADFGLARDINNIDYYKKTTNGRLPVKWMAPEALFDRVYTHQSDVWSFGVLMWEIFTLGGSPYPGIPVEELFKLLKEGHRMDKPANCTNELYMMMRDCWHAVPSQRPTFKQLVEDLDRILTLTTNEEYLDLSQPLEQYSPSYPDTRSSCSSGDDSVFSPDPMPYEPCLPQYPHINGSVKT
Fibroblast growth factor receptor 3, sequence (P22607 whole entry): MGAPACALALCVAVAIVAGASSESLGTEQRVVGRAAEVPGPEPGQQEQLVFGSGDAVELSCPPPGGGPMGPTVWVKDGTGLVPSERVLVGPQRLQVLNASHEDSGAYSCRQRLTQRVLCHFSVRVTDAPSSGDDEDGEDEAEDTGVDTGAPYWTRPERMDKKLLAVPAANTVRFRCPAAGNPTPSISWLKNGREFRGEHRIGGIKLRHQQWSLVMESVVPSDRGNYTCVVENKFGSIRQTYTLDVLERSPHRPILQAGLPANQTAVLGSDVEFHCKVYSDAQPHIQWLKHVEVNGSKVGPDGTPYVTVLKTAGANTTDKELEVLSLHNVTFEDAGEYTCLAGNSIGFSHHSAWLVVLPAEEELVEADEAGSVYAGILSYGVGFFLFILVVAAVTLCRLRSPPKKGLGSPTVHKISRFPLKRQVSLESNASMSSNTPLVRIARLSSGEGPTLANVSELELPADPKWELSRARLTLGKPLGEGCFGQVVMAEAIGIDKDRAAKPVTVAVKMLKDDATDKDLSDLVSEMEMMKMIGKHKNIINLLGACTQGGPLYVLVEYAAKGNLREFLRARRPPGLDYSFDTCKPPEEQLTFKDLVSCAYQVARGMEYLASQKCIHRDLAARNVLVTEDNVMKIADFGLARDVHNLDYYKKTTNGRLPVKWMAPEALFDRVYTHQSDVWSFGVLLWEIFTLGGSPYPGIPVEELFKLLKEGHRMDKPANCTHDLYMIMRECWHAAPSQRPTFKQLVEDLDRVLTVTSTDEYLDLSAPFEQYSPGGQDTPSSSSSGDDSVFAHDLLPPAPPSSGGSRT
Platelet-derived growth factor receptor alpha, sequence (P16234 whole entry): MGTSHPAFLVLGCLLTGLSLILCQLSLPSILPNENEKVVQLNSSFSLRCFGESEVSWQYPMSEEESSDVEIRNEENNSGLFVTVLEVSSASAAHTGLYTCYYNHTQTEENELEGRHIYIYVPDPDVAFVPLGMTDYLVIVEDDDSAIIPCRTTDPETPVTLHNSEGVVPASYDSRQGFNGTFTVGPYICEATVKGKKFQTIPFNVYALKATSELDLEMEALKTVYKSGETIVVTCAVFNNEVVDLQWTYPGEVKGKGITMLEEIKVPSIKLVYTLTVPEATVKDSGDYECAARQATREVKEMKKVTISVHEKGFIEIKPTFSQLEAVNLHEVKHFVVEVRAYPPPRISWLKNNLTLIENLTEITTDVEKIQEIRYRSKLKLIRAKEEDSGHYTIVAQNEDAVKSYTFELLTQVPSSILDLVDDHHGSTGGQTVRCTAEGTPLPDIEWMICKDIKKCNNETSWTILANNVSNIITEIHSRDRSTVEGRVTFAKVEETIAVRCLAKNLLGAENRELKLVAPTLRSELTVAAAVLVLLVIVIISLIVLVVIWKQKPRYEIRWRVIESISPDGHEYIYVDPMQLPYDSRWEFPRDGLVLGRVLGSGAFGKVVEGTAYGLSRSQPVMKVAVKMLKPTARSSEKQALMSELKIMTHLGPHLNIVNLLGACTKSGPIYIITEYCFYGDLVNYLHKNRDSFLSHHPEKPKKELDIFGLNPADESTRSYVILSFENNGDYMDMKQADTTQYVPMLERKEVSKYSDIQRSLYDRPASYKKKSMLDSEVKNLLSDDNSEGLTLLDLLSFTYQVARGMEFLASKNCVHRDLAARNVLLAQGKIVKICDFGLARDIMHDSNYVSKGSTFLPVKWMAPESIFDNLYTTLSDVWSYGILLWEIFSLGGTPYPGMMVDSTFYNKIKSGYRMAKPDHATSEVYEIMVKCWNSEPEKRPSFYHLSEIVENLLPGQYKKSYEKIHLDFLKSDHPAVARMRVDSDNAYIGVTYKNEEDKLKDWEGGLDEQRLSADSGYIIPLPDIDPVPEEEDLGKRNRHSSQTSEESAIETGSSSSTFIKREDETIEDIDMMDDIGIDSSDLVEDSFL
Hepatocyte growth factor receptor, sequence (P08581 whole entry): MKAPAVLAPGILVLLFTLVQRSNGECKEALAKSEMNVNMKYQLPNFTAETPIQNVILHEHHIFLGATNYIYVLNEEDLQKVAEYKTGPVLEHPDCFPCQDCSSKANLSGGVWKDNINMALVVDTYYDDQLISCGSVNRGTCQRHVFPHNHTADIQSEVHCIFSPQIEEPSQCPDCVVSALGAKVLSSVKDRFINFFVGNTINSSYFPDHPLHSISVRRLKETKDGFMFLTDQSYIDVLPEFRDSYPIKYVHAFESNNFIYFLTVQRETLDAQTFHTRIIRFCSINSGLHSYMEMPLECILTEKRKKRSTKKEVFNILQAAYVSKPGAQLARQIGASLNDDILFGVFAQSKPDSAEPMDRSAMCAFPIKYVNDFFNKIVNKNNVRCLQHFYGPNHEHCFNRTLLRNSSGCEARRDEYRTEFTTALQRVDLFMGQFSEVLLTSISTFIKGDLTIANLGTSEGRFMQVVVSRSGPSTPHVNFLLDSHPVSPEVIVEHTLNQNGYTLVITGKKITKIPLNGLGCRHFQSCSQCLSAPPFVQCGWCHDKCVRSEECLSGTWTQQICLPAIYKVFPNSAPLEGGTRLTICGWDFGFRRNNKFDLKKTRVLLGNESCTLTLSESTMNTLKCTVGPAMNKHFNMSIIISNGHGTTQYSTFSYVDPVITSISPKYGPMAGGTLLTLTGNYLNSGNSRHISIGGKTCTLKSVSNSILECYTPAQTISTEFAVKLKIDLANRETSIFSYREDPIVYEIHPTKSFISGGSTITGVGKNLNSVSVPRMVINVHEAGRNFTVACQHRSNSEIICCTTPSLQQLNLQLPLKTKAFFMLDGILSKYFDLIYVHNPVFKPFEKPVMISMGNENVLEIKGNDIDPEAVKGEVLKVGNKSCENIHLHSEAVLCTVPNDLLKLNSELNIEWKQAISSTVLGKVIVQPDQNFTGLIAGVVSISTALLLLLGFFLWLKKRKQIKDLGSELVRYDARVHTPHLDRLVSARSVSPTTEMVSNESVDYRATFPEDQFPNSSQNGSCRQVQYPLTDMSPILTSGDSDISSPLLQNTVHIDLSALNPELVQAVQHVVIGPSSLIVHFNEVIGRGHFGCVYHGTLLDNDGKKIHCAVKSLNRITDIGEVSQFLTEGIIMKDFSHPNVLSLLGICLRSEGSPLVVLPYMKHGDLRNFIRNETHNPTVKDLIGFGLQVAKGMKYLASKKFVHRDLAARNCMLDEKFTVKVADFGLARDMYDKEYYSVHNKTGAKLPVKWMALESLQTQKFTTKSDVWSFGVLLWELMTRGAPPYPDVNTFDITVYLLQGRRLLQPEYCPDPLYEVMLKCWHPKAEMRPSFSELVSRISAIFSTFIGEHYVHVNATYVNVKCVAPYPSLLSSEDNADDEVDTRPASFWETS

Take `C[C@@H](Oc1ccc2[nH]nc(-c3nc4cc(N5CCN(C)CC5)ccc4[nH]3)c2c1)c1c(Cl)cncc1Cl`: the IC50 in [1] is 0.9 nM; in data set [2] it was 4.2 nM; in [8], 2 nM; in data set [9] it was greater than 1000 nM; in [10] it was 782 nM; in data set [11], greater than 100 nM. Further, the concentration for half-maximal inhibition (IC50) is greater than 100 nM in [12], less than 0.1 nM in data set [20], less than 0.1 nM in data set [21] and less than 0.1 nM in data set [22]. The Tmax in data set [3] was 4 h. Besides, in data set [4], the half-life was 2 h. Also, the AUC(0-inf) in data set [5] worked out at 799 ng·h/mL. The same compound showed a clearance in [6] of 33.3 mL/min/kg. Further, the bioavailability in [7] is 33%. In [13], the inhibition result is “Dose-dependent effect”. For the same compound, the inhibition entry in data set [14] and in data set [15] was “Active” each time. Moreover, the inhibition in vivo at 2 mg/kg in data set [16] is 44.5%. The inhibition in vivo at 10 mg/kg in [17] amounted to 96.9%. The TGI result in data set [18] was “Dose-dependent effect”. Also, the Activity result in [19] is recorded as “Non-toxic”.
